Experimental data: publication PMC11400628 (Protein Science : A Publication of the Protein Society, 2024)

Assays:
[1] = molecular target: T1, CaMKIIα WT hub (Homo sapiens, UniProt Q9UQM7); test: Thermal shift assay; type: binding; conditions: for maximum ∆Tm: DSF, mean ± SEM, n = 3
T1 sequence (Q9UQM7 345-475): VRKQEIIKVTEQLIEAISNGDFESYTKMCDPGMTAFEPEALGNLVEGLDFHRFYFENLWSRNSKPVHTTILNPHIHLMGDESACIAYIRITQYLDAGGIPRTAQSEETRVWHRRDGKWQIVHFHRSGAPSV

[2] = molecular target: T1, CaMKIIα WT hub; test: Small-angle X-ray scattering, CaMKIIα WT hub; conditions: CaMKIIα WT hub 1.2–3.9 mg/mL; PIPA 200 μM, HOCPCA 1000 μM, 5-HDC 100 μM
[3] = molecular target: CaMKIIα holoenzyme (Homo sapiens, UniProt Q9UQM7); test: ADP-Glo kinase assay, syntide-2 phosphorylation; type: biochemical; conditions: sub-maximal (30 nM) CaM; concentrations up to 5–10 mM
CaMKIIα holoenzyme, sequence (Q9UQM7 whole entry): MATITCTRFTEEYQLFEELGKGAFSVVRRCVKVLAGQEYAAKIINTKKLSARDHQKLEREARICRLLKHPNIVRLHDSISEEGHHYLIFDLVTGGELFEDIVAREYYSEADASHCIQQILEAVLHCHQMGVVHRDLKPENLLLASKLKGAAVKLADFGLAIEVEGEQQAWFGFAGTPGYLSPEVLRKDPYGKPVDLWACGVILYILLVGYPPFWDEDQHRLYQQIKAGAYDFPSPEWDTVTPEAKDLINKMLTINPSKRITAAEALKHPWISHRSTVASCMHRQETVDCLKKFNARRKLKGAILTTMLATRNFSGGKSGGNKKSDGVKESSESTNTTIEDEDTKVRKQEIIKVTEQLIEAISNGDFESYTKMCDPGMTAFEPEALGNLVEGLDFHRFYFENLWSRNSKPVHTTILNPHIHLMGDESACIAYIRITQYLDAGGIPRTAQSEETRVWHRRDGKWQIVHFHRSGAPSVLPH

[4] = molecular target: T2, CaMKIIα W403L hub (Homo sapiens, UniProt Q9UQM7, W403L); test: Thermal shift assay; type: binding; conditions: DSF, mean ± SEM, n = 3
T2 sequence (Q9UQM7 345-475 W403L): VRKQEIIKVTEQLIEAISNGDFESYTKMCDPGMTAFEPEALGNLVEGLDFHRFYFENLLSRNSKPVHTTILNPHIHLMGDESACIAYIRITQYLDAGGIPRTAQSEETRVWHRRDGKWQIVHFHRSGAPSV

[5] = molecular target: T2, CaMKIIα W403L hub; test: Surface plasmon resonance, immobilized CaMKIIα W403L hub; type: binding
Outline: (§1)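 SPR at 25°C. Purified hub (WT or W403L) was amine-coupled to the sensor in 20 mM NaAc, pH 5. Test compound was injected as twofold dilutions in MES running buffer (20 mM MES, 150 mM NaCl, 1 mM DTT, pH 6), with blank and reference-surface subtraction. Equilibrium responses versus concentration were fitted to a 1:1 Langmuir isotherm for KD. Independent experiments: WT n = 3, W403L n = 2.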

[6] = molecular target: T1, CaMKIIα WT hub; test: Surface plasmon resonance, immobilized CaMKIIα WT hub; type: binding
Outline: as §1

[7] = molecular target: T2, CaMKIIα W403L hub; test: Mass photometry, CaMKIIα W403L hub; conditions: CaMKIIα W403L hub 100–500 nM, incubated with 200 μM PIPA
Outline: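 Mass photometry. The instrument was calibrated with apoferritin, BSA and […]. Purified W403L hub (1.5 mg/mL) was incubated 90 min with 200 μM test compound, then desalted into MES buffer (20 mM MES, 150 mM NaCl, 1 mM DTT, pH 6.0) plus compound. It was diluted to 500, 200 and 100 nM and recorded for 60 s, with a buffer blank before each run. Single-molecule mass histograms were built.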

[8] = molecular target: T1, CaMKIIα WT hub; test: Mass photometry, CaMKIIα WT hub; conditions: CaMKIIα WT hub 100–500 nM, incubated with 200 μM PIPA
[9] = molecular target: T3, CaMKIIα 6x hub (Homo sapiens, UniProt Q9UQM7, E355Q/F467M/I414M/I464H/T354N/T412N); test: Intrinsic tryptophan fluorescence assay; type: binding; conditions: pIC50, quenching of intrinsic tryptophan fluorescence, purified CaMKIIα 6x hub
T3 sequence (Q9UQM7 345-475 T354N/E355Q/T412N/I414M/I464H/F467M): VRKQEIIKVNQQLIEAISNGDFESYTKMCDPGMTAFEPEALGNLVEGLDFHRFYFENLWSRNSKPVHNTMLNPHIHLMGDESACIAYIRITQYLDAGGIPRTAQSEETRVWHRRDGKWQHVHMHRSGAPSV
Outline: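 Purified human CaMKIIα 6x hub (residues 345–475 with six stabilising mutations). Intrinsic Trp fluorescence was read at 25°C across a test compound series (e.g. 0.43–12.1 μM). Signals were background-corrected for compound in buffer, then normalised between hub alone and the high-concentration plateau. IC50 came from a variable-slope log(inhibitor)-response fit of pooled data, n = 3.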

[10] = molecular target: T3, CaMKIIα 6x hub; test: Small-angle X-ray scattering, CaMKIIα 6x hub; conditions: CaMKIIα 6x hub 6.7 mg/mL, PIPA 200 μM
Outline: (§2)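 SAXS. Purified hub constructs were buffer-exchanged by spin desalting into 20 mM MES, 150 mM NaCl, 1 mM DTT, pH 6.0, with or without 200 μM test compound, and measured as dilution series of 1–7 mg/mL protein at 20–22°C. Frames were radially averaged, buffer-subtracted and merged, scaled by concentration. Curves were fitted with dodecamer, tetradecamer, mixed or stacked-dodecamer models.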

[11] = molecular target: T2, CaMKIIα W403L hub; test: Small-angle X-ray scattering, CaMKIIα W403L hub; conditions: CaMKIIα W403L hub 6.8 mg/mL, PIPA 200 μM
Outline: as §2

[12] = molecular target: GHB binding site; conditions: low-affinity; ref Wellendorph et al., 2009; cited from earlier work
[13] = molecular target: human CaMKIIα W403L hub domain (human) (UniProt Q9UQM7); test: mass photometry
[14] = molecular target: the molecule itself; test: SAXS

Molecule: O=C(O)C1=CC(O)CC1 (stereo not shown) [HOCPCA, 3‐hydroxycyclopent‐1‐enecarboxylic acid, reference compound]
- maximum ∆Tm [1]: 11.5 ± 0.6 °C
- self-association / oligomeric state of hub (SAXS) [2]: not observed
- effect on syntide-2 substrate phosphorylation [3]: neither of the compounds affected substrate phosphorylation
- maximum ∆Tm [4]: 15.2 ± 1.0 °C

Molecule: O=C(O)Cc1cn2nc(-c3ccc(Cl)cc3)ccc2n1 [PIPA, 2‐(6‐(4‐chlorophenyl)imidazo[1,2‐b]pyridazine‐2‐yl)acetic acid]
- maximum ∆Tm [1]: 13.04 ± 0.09 °C
- maximum ∆Tm less compared to 5-HDC ([1]; difference PIPA vs 5-HDC): 10.7 °C
- self-association / oligomeric state of hub (SAXS) [2]: induced self‐association
- Kd [5]: 2800 ± 130 nM
- Kd [6]: 2900 ± 600 nM
- change in MW (mass photometry) [7]: did not display any change in MW
- molecular weight species (mass photometry) [8]: displayed a shoulder on the main peak around 220 kDa as well as a much larger species at 372 kDa
- IC50 [9]: 5010 nM
- self-association of hub (SAXS) [10]: no self‐association was detected
- maximum ∆Tm [4]: 24.5 ± 0.4 °C
- self-association of hub (SAXS) [11]: no self‐association was detected

Molecule: CC(=O)O [acetate]
- effect on syntide-2 substrate phosphorylation [3]: neither of the compounds affected substrate phosphorylation
- Ki [12]: > 100000 nM

Molecule: human CaMKIIα W403L hub domain (from UniProt Q9UQM7 345-475) (domain or fragment)
- stoichiometry N [13]: 12

B1: human CaMKIIα wild-type (WT) hub domain (domain or fragment, UniProt Q9UQM7 345-475, looked up)
chain: VRKQEIIKVTEQLIEAISNGDFESYTKMCDPGMTAFEPEALGNLVEGLDFHRFYFENLWSRNSKPVHTTILNPHIHLMGDESACIAYIRITQYLDAGGIPRTAQSEETRVWHRRDGKWQIVHFHRSGAPSV
- stoichiometry N [14]: 12
